# Results reported in ChEMBL document CHEMBL2086292, “Chalcogenopyrylium compounds as modulators of the ATP-binding cassette transporters P-glycoprotein (P-gp/ABCB1) and multidrug resistance protein 1 (MRP1/ABCC1)” (J Med Chem, 2012).
# “And” between values parts separate entries of the source, which are not always exact repeats. Equal values may be shown once.
# Key:
# [1] = biological target: T1, MRP1 (Multidrug resistance-associated protein 1) (Homo sapiens, UniProt P33527); experiment: Inhibition of human MRP1 mediated uptake of [3H]E2-17betaG in HEK cell membrane vesicles at 30 uM by liquid scintillation counting relative to control; format: cell membranes, HEK293; conditions: HEK cell membrane vesicles with human MRP1, probe [3H]E2-17betaG
# How it was run: (§1)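 Inside-out membrane vesicles from HEK cells stably transfected with human MRP1. Vesicle protein (2 μg) incubated in Tris-sucrose buffer pH 7.4 with 400 nM [3H]E2-17βG, 4 mM ATP or AMP and 10 mM MgCl2, 3 min at 37 °C, in duplicate; DMSO ≤1% final. Stopped by ice-cold dilution and rapid filtration, then scintillation counted. ATP-dependent uptake taken as ATP minus AMP values; inhibition reported as percent.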
# P-gp (ABCB1) = P-gp (ABCB1) (Homo sapiens, UniProt P08183); experiment: Induction of ATPase activity of human His10-tagged P-gp expressed in BHK cells assessed as inorganic phosphate release after 30 mins relative to control; format: cell-based; conditions: human His10-tagged P-gp expressed in BHK cells, read-out: FC
# How it was run: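 Human P-gp with C-terminal His10 tag, stably expressed in BHK cells, purified by Ni-chelate chromatography and mixed 1:1 with 10 mg/mL sheep brain phosphatidylethanolamine in TBS (10 mM Tris/HCl pH 7.4, 150 mM NaCl), then sonicated. Compound titrated, 30 min at 37 °C. Inorganic phosphate released from ATP measured. Vmax expressed as fold over basal activity; KM is the concentration giving half-maximal stimulation.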
# [2] = biological target: T1, MRP1 (Multidrug resistance-associated protein 1); experiment: Inhibition of human MRP1 mediated uptake of [3H]E2-17betaG in HEK cell membrane vesicles at 5 uM by liquid scintillation counting relative to control; format: cell membranes, HEK293; conditions: HEK cell membrane vesicles with human MRP1, probe [3H]E2-17betaG
# How it was run: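 Inside-out vesicles from stably transfected HEK-MRP1 cells (2 μg protein) in Tris-sucrose buffer pH 7.4 with [³H]E₂17βG 400 nM, ATP or AMP 4 mM, MgCl₂ 10 mM, 3 min at 37 °C, compound at 5 μM; DMSO ≤1%; stopped by ice-cold dilution, rapid filtration, scintillation counting; ATP-dependent uptake = ATP minus AMP; duplicate wells.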
# MDCK-II [3] = experiment: Inhibition of P-gp expressed in MDCK2-MDR1 cells at 5 uM by calcein AM accumulation assay relative to LSN 335984; format: cell-based
# How it was run: (§2)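 MDCKII cells transfected with wild-type human MDR1, seeded at 40000 cells/well and used on day 4. Washed in DPBS with 10 mM HEPES pH 7.4, then compound in the same buffer 30 min at 37 °C. Replaced with compound plus 0.5 μg/mL calcein AM for a further 20 min. Fluorescence read at Ex 485/Em 530 nm. Signal expressed relative to 5 μM LSN 335984, taken as complete inhibition; vehicle 0.25% DMSO. IC50 from 1:1 serial dilutions by variable-slope sigmoidal fit.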
# MDCK-II [4] = experiment: Inhibition of P-gp expressed in MDCK2-MDR1 cells at 25 uM by calcein AM accumulation assay relative to LSN 335984; format: cell-based; how it was run: as §2
# [5] = biological target: T1, MRP1 (Multidrug resistance-associated protein 1); experiment: Inhibition of human MRP1-mediated uptake of [3H]E2-17betaG in HEK cell membrane vesicles at 1 uM by liquid scintillation counting relative to control; format: cell membranes, HEK293; conditions: HEK cell membrane vesicles with human MRP1, probe [3H]E2-17betaG; how it was run: as §1
# [6] = biological target: T1, MRP1 (Multidrug resistance-associated protein 1); experiment: Inhibition of human MRP1-mediated uptake of [3H]E2-17betaG in HEK cell membrane vesicles at 10 uM by liquid scintillation counter; format: cell membranes, HEK293; conditions: HEK cell membrane vesicles with human MRP1, probe [3H]E2-17betaG; how it was run: as §1
# P-glycoprotein (MDR1) [7] = experiment: P-glycoprotein-mediated transport in MDCK2-MDR1 cells assessed as permeability across apical to basolateral side at 5 uM after 1 hr; conditions: dog, MDCK-MDR1
# [8] = Normalized ratio of the compound assessed as ratio of PBA/AB in absence of LSN 335984 to ratio of PBA/AB in presence of LSN 335984 in MDCK2-MDR1 cells at 5 uM after 1 hr; format: ADME, cell-based, Canis lupus familiaris; conditions: dog, mdck-mdr1, 1 h
# How it was run: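 MDCKII-MDR1 cells seeded at 50000 cells/cm² on Transwell filters, used on day 6. Preincubated 30 min with 4.3 mg/mL BSA in DPBSH, with or without 5 μM LSN 335984. Compound (5 μM) added to the apical or basolateral donor chamber and incubated 1 h at 37 °C with nutation. Donor and receiver samples quantified by LC-MS/MS. AB and BA permeabilities calculated. Normalized ratio is the BA/AB ratio without inhibitor divided by the ratio with inhibitor.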
# P-glycoprotein (MDR1) [9] = experiment: P-glycoprotein-mediated transport in MDCK2-MDR1 cells assessed as permeability across basolateral to apical side at 5 uM after 1 hr; conditions: dog, MDCK-MDR1
# [10] = Octanol-water partition coefficient, log P of the compound in PBS at pH 7.4 after 1 hr by shake flask method; format: physicochemical
# How it was run: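 Shake-flask method: saturated n-octanol solution shaken with an equal volume of PBS pH 7.4 for 3–5 min, then left to settle 1 h at 23 °C. Concentration in each layer measured spectrophotometrically.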
# [11] = Inhibition of P-gp expressed in MDCK2-MDR1 cells by calcein AM accumulation assay; format: cell-based; conditions: MDCK-II
# How it was run: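 MDCKII cells transfected with wild-type human MDR1, seeded at 40000 cells/well and used on day 4. Washed in DPBS with 10 mM HEPES pH 7.4, then compound in the same buffer 30 min at 37 °C. Replaced with compound plus 0.5 μg/mL calcein AM for a further 20 min. IC50 from 1:1 serial dilutions by variable-slope sigmoidal fit.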
# [12] = Inhibition of P-gp mediated [3H]VIN efflux in MDCK2-MDR1 cells by scintillation counter; format: cell-based; conditions: MDCK-II
# How it was run: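 MDCKII-MDR1 monolayers on Transwell filters, used on day 6. Rinsed in DPBSH, then preincubated 30 min at 37 °C with compound ([…]) in BSA/DPBSH. [3H]vinblastine (0.25 μCi/mL) plus compound added basolaterally and fresh compound solution added apically. Apical buffer replaced every 10 min; apical radioactivity counted by scintillation. IC50 fitted.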
# P-gp (ABCB1), sequence (P08183 whole entry): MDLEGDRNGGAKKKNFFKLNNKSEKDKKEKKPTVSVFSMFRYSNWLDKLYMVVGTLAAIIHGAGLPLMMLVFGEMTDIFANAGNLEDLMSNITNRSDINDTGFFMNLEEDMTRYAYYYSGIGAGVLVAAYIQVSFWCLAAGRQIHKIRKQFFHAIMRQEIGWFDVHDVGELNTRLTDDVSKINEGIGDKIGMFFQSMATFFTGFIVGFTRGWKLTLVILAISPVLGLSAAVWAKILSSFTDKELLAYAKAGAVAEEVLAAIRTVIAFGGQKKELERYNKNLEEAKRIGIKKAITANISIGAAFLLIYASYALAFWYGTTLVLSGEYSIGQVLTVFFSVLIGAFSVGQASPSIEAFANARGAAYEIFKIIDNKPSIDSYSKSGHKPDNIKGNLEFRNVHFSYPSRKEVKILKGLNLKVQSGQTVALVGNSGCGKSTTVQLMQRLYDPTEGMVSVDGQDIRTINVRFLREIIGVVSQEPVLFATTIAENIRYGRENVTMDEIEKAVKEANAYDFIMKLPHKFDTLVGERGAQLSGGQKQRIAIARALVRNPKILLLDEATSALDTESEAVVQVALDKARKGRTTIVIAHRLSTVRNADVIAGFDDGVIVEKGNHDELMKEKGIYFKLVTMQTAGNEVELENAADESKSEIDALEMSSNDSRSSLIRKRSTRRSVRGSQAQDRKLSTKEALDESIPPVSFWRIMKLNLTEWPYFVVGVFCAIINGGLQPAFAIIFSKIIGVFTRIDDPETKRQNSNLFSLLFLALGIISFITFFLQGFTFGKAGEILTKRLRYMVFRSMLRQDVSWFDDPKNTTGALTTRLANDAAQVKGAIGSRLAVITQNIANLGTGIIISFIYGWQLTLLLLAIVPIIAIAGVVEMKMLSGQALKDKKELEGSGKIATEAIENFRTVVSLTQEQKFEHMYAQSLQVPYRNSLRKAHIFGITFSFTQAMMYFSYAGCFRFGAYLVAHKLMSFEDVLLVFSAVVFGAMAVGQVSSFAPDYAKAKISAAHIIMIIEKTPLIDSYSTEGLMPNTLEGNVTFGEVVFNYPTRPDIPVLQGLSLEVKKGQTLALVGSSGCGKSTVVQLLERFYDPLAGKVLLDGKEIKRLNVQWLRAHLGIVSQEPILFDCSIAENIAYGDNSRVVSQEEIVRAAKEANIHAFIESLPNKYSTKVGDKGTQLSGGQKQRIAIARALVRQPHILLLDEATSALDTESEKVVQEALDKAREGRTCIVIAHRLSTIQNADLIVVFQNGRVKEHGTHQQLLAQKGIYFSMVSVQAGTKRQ
# T1 sequence (P33527 whole entry): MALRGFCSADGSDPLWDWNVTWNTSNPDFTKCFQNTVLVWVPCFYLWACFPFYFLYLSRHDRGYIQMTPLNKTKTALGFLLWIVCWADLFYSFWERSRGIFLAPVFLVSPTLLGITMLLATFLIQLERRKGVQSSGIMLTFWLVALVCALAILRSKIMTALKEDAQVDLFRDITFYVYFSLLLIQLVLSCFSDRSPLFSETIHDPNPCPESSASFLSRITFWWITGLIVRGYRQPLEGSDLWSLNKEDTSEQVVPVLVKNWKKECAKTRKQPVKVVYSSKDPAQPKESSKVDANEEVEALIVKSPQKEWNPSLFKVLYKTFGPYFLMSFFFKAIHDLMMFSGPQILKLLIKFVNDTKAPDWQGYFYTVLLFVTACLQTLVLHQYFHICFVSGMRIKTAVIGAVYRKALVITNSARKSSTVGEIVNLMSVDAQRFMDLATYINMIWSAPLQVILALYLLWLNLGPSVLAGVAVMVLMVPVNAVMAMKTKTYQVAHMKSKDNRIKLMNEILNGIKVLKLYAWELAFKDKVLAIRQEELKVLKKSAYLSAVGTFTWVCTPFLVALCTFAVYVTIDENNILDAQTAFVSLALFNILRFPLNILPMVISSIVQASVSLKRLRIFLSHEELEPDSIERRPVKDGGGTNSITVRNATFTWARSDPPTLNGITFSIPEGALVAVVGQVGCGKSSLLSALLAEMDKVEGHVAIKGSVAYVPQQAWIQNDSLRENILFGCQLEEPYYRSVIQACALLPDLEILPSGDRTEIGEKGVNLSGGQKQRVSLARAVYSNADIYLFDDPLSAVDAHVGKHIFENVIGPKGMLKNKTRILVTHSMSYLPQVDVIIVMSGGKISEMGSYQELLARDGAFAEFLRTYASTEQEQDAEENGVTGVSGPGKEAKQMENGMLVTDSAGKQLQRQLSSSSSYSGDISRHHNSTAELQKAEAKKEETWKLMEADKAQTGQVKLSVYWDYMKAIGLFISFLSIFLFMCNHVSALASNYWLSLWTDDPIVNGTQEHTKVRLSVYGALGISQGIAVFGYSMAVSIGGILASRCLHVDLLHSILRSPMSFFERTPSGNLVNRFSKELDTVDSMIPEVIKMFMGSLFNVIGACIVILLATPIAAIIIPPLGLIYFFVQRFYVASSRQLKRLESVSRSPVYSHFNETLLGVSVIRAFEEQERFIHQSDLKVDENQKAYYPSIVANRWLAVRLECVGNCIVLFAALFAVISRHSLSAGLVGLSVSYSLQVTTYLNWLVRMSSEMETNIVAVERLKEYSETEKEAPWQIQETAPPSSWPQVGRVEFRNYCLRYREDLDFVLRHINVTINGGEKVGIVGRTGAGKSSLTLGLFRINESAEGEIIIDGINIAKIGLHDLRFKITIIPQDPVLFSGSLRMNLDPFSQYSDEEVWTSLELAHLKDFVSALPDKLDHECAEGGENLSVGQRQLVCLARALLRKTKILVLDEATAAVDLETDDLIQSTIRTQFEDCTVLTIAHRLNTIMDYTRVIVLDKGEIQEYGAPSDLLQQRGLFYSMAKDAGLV
Structure (SMILES),inhibition at 30 µM [1] [%],fold induction at 0.5 h (P-gp (ABCB1)),inhibition at 1 µM [5] [%],further results
CC(C)(C)c1cc(-c2ccc(C(=S)N3CCCCC3)s2)cc(C(C)(C)C)[se+]1,81,4.3,–,–
CC(C)(C)c1cc(-c2ccc(C(=S)N3CCCCC3)s2)cc(C(C)(C)C)[te+]1,–,7.4,–,inhibition at 5 µM [2]: 50%
CC(C)(C)c1cc(-c2ccc(C(=S)N3CCCCC3)s2)cc(C(C)(C)C)[s+]1,–,–,–,inhibition (MDCK-II [3]): 3.6%; inhibition (MDCK-II [4]): 27% and < 7%
CC(C)(C)c1cc(-c2ccc(C(=O)O)s2)cc(C(C)(C)C)[s+]1,–,3.5,8,inhibition (MDCK-II [3]): 0%; inhibition (MDCK-II [4]): 0%
CCN(CC)C(=O)c1ccccc1-c1cc(C(C)(C)C)[se+]c(C(C)(C)C)c1,31,5.9,–,–
Nc1ccc(-c2cc(-c3ccc(N4CCOCC4)cc3)cc(-c3ccccc3)[te+]2)cc1,96,4.5,–,–
CN(C)c1ccc(-c2cc(-c3ccc(N(C)C)cc3)[se+]c(C(C)(C)C)c2)cc1,96,10.1,–,–
CC(C)(C)c1cc(-c2ccc(C(=S)N3CCCCC3)s2)cc(C(C)(C)C)[s+]1.[Cl-],–,3.7,0,"inhibition at 10 µM [6]: 32%; Papp A-B at 1 h, 5 µM (P-glycoprotein (MDR1) [7]): 0.18 ×10⁻⁶ cm/s; Ratio [8]: 15; Papp B-A at 1 h, 5 µM (P-glycoprotein (MDR1) [9]): 30 ×10⁻⁶ cm/s; logD at 1 h [10]: 0.7"
CN(C)c1ccc(-c2cc(-c3ccc(C(=O)N4CCCCC4)s3)cc(C(C)(C)C)[s+]2)cc1.F[P-](F)(F)(F)(F)F,–,6.6,0,"inhibition at 10 µM [6]: 59%; Papp A-B at 1 h, 5 µM (P-glycoprotein (MDR1) [7]): 0.56 ×10⁻⁶ cm/s; Ratio [8]: 4; Papp B-A at 1 h, 5 µM (P-glycoprotein (MDR1) [9]): 2.2 ×10⁻⁶ cm/s; IC50 [11]: 18 µM; logD at 1 h [10]: 1.4"
CN(C)c1ccc(-c2cc(-c3ccc(C(=S)N4CCCCC4)s3)cc(-c3ccc(N(C)C)cc3)[s+]2)cc1.[Cl-],–,5.7,25,"IC50 [12]: 6.6 µM; inhibition at 10 µM [6]: 81%; Papp A-B at 1 h, 5 µM (P-glycoprotein (MDR1) [7]): 0.11 ×10⁻⁶ cm/s; Ratio [8]: 8; Papp B-A at 1 h, 5 µM (P-glycoprotein (MDR1) [9]): 1.6 ×10⁻⁶ cm/s; IC50 [11]: 34 µM; logD at 1 h [10]: 1.6"
CC(C)(C)c1cc(-c2ccc(C(=O)N3CCCCC3)s2)cc(C(C)(C)C)[s+]1.F[P-](F)(F)(F)(F)F,–,5.5,0,"inhibition at 10 µM [6]: 11%; Papp A-B at 1 h, 5 µM (P-glycoprotein (MDR1) [7]): 0.38 ×10⁻⁶ cm/s; Ratio [8]: 10; Papp B-A at 1 h, 5 µM (P-glycoprotein (MDR1) [9]): 5.9 ×10⁻⁶ cm/s; inhibition (MDCK-II [4]): < 7%; logD at 1 h [10]: 0.2"
CN(C)c1ccc(-c2cc(-c3ccc(N(C)C)cc3)[te+]c(C(C)(C)C)c2)cc1,96,8.4,–,–
CC(C)(C)c1cc(-c2ccccc2)cc(C(C)(C)C)[se+]1,–,1.4,0,–
Cc1cc(C(C)(C)C)[o+]c(C(C)(C)C)c1,0,–,–,–
CCN(CC)C(=O)c1ccccc1-c1cc(C(C)(C)C)[s+]c(C(C)(C)C)c1,34,7.9,–,inhibition (MDCK-II [3]): 0%; inhibition (MDCK-II [4]): 0%
CN(C)c1ccc(-c2cc(-c3ccc(N(C)C)cc3)[s+]c(C(C)(C)C)c2)cc1,94,7.2,–,–
CC(C)(C)c1cc(-c2ccccc2)cc(C(C)(C)C)[s+]1,33,2.9,–,inhibition (MDCK-II [3]): 0%; inhibition (MDCK-II [4]): 1%
CCN(CC)C(=O)c1ccccc1-c1cc(C(C)(C)C)[te+]c(C(C)(C)C)c1,45,6.9,–,–
CN(C)c1ccc(-c2cc(-c3ccc(C(=O)O)s3)cc(C(C)(C)C)[s+]2)cc1,96,13,–,–
CCN(CC)C(=O)c1ccccc1-c1cc(-c2ccc(N(C)C)cc2)[s+]c(C(C)(C)C)c1,43,13.5,–,inhibition (MDCK-II [3]): 2%; inhibition (MDCK-II [4]): 13%
Cc1cc(-c2ccc(N(C)C)cc2)cc(-c2ccc(N(C)C)cc2)[se+]1,–,1.4,15,–
Cc1cc(-c2ccccc2)[s+]c(-c2ccccc2)c1,–,–,0,–
CN(C)c1ccc(-c2cc(-c3ccccc3)cc(C(C)(C)C)[s+]2)cc1,50,6.9,–,–
c1ccc(-c2cc(-c3ccc(N4CCOCC4)cc3)[te+]c(-c3ccc(N4CCOCC4)cc3)c2)cc1,89,4,–,–
CCCCc1cc(-c2ccc(N(C)C)cc2)cc(-c2ccc(N(C)C)cc2)[s+]1,–,5.9,–,inhibition at 5 µM [2]: 70%
CC(C)(C)c1cc(-c2ccccc2)cc(C(C)(C)C)[te+]1,34,1.5,–,–
Cc1cc(C(C)(C)C)[se+]c(C(C)(C)C)c1,0,–,–,–
Nc1ccc(-c2cc(-c3ccc(N4CCOCC4)cc3)cc(-c3ccc(N)cc3)[te+]2)cc1,–,–,8,–
CN(C)c1ccc(-c2cc(-c3ccc(C(=O)N4CCCCC4)s3)cc(-c3ccc(N(C)C)cc3)[s+]2)cc1.F[P-](F)(F)(F)(F)F,–,6,18,"IC50 [12]: 5.9 µM; inhibition at 10 µM [6]: 78%; Papp A-B at 1 h, 5 µM (P-glycoprotein (MDR1) [7]): 0.17 ×10⁻⁶ cm/s; Ratio [8]: 79; Papp B-A at 1 h, 5 µM (P-glycoprotein (MDR1) [9]): 62 ×10⁻⁶ cm/s; IC50 [11]: 24 µM; logD at 1 h [10]: 2.1"
